Measured values reported in article PMC9924264 (Journal of Medicinal Chemistry, 2023).

Assays:
BMPR2 = target: T1, BMPR2 (Homo sapiens, UniProt Q13873); test: ThermoFisher SelectScreen LanthaScreen assay; type: binding; details: than CDD-1115
T1 sequence (Q13873 27-1038): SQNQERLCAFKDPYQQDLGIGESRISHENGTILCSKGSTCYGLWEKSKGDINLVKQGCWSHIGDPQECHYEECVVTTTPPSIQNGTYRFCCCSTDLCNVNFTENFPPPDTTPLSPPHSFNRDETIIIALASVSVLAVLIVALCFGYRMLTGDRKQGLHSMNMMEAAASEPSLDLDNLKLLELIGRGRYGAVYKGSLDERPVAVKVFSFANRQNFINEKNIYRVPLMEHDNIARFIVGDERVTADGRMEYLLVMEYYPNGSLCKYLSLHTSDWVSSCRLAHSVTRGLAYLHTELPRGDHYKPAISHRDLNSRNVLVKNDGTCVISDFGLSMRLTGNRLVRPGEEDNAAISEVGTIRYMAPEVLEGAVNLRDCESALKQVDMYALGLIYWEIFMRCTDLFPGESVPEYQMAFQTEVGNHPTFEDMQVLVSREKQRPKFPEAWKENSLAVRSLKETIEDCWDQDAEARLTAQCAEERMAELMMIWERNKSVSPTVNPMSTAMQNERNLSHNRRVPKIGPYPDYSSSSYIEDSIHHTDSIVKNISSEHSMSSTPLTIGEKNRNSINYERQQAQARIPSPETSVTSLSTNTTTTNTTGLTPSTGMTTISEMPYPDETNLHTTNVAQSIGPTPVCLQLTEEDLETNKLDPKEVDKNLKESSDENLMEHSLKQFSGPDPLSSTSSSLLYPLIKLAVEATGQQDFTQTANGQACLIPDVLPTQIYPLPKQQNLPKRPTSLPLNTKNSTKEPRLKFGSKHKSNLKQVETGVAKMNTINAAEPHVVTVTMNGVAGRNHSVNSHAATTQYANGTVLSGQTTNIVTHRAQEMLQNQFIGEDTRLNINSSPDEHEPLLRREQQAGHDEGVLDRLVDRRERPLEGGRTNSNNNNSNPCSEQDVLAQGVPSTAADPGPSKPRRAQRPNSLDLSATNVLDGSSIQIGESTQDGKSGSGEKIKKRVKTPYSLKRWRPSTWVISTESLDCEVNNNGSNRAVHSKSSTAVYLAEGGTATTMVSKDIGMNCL

BMPR1A (ALK3) = BMPR1A (ALK3) (Homo sapiens, UniProt P36894); test: ThermoFisher SelectScreen LanthaScreen assay; type: binding; details: ALK3 vs BMPR2
TGFBR1 (ALK5) = target: T2, TGFBR1 (ALK5) (Homo sapiens, UniProt P36897); test: ThermoFisher SelectScreen LanthaScreen assay; type: binding; details: ALK5 vs BMPR2
T2 sequence (P36897 34-503): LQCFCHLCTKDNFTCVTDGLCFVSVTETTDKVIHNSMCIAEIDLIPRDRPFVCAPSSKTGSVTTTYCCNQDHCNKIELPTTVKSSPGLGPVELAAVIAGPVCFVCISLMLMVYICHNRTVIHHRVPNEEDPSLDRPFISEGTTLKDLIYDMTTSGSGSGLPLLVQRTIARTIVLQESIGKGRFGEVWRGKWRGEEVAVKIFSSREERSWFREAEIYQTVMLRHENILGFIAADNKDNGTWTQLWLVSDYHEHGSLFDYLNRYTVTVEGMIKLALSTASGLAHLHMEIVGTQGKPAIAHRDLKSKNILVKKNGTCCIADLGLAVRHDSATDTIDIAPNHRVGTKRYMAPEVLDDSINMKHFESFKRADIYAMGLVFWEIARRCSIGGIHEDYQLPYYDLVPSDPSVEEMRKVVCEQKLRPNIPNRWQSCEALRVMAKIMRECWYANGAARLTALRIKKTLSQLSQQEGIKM

BMPR1B (ALK6) = BMPR1B (ALK6) (Homo sapiens, UniProt O00238); test: ThermoFisher SelectScreen LanthaScreen assay; type: binding; details: ALK6 vs BMPR2
[1] = Metabolic stability in mouse liver microsomes; type: in vitro ADME; details: compared with analogue (CDD-1115 for CDD-1281, CDD-1431 for CDD-1653)
[2] = Metabolic stability in human liver microsomes; type: in vitro ADME; details: compared with analogue (CDD-1115 for CDD-1281, CDD-1431 for CDD-1653)
Method in brief: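 Human liver microsomes (0.5 mg protein/mL) incubated at 37 °C with test compound (2.0 μM) and NADPH cofactor (1.0 mM). Samples taken at 0, 30 and 60 min, in duplicate. […] Half-life was compared with that of the paired structural analogue.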

[3] = test system: pSMAD1/5 in human umbilical vein endothelial cells (HUVECs); test: pSMAD1/5 Western blot, BMP9-stimulated HUVECs; type: cell-based; details: 25 μM, 30 min pretreatment, 0.5 ng/mL BMP9 15 min
Method in brief: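 HUVECs, about 3 × 10^5 per well, starved overnight in Kaighn's F-12 with 0.5% FBS and 30 μg/mL endothelial cell growth supplement. Pretreated with inhibitors for 30 min, then given 0.5 ng/mL BMP9 for 15 min. Lysed with protease and phosphatase inhibitors. SDS-PAGE immunoblot for pSMAD1/5, SMAD1, SMAD5 and GAPDH, with densitometry. n = 3 biological replicates; one-way ANOVA with Tukey post hoc test.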

Chain of BMPR1B (ALK6) (O00238 14-502): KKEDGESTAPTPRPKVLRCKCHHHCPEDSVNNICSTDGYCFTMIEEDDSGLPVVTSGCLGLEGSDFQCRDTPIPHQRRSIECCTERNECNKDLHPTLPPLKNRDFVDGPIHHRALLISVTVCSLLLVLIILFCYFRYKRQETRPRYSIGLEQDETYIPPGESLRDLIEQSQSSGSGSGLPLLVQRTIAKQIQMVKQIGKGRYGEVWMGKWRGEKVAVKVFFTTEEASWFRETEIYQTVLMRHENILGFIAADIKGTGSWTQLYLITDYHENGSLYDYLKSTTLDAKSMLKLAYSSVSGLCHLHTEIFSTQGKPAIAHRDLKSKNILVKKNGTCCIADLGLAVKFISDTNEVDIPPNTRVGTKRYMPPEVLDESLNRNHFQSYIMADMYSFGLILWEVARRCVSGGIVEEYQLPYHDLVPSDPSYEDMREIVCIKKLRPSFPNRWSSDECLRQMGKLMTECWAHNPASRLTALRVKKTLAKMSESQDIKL
Chain of BMPR1A (ALK3) (P36894 24-532): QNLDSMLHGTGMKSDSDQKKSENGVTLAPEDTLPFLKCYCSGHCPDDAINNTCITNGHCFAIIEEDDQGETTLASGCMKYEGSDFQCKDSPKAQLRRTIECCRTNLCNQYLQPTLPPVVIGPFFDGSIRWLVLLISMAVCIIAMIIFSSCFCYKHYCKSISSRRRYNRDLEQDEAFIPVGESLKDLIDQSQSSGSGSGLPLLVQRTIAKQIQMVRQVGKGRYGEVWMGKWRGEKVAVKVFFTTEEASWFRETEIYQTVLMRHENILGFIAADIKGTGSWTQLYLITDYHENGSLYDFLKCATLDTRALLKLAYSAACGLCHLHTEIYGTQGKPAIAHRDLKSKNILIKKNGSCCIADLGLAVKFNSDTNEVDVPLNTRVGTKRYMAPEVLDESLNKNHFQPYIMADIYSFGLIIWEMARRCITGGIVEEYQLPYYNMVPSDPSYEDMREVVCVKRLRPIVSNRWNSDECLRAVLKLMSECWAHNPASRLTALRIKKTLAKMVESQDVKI

- fold higher potency (IC50) (BMPR2): 1.5 fold
- selectivity (BMPR1A (ALK3)): >830×
- selectivity (TGFBR1 (ALK5)): >830×
- selectivity (BMPR1B (ALK6)): >830×
- fold increase of half-life in MLM [1]: 3.5 fold
- fold increase of half-life in HLM [2]: 11.0 fold
Structure (SMILES): NC(=O)c1cccc(CNC(=O)c2ccc3nc(-c4ccc5cnccc5c4)n(C4CCCC4)c3c2)c1 [CDD-1281, N-(3-Carbamoylbenzyl)-1-cyclopentyl-2-(isoquinolin-6-yl)-1H-benzo[d]imidazole-6-carboxamide]
- phosphorylation of SMAD1/5 (pSMAD1/5) [3]: significantly decreased
